This is an account of results in ChEMBL document CHEMBL1153509, “2-O-beta-d-glucopyranosyl-sn-glycerol based analogues of sulfoquinovosyldiacylglycerols (SQDG) and their role in inhibiting Epstein-Barr virus early antigen activation” (Bioorg Med Chem, 2009).

Series [1] relates to Raji. Description: Inhibition of 12-O-tetradecanoylphorbol-13-acetate-induced EBV-early antigen activation in human Raji cells assessed as early antigen induction at 1000 molar ratio after 48 hrs by conventional indirect immunofluorescence technique relative to TPA. The note with it: human gammaherpesvirus 4. The series is classed as cell-based. Further details: scale not given: the % may be the effect or the level left. In outline: (§1)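 Raji cells (1×10^6/mL, RPMI 1640 plus 10% FCS) were incubated at 37 °C for 48 h in medium with 4 mM n-butyric acid, 32 pmol TPA in DMSO and test compound in DMSO, dosed as mol ratio to TPA. EA was detected by indirect immunofluorescence using high-titer EBV-positive NPC patient sera and FITC anti-human IgG, counting at least 500 cells. Runs were in triplicate. Results are expressed as % of the butyric acid plus TPA control (100%).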

For series [2], the system named is Raji. Description: Inhibition of 12-O-tetradecanoylphorbol-13-acetate-induced EBV-early antigen activation in human Raji cells assessed as early antigen induction at 500 molar ratio after 48 hrs by conventional indirect immunofluorescence technique relative to TPA. The series is classed as cell-based. Also on record: scale not given: the % may be the effect or the level left. The note with it: human gammaherpesvirus 4. In a few lines: as §1

In series [3] the test system is Raji. Description: Inhibition of 12-O-tetradecanoylphorbol-13-acetate-induced EBV-early antigen activation in human Raji cells assessed as early antigen induction at 100 molar ratio after 48 hrs by conventional indirect immunofluorescence technique relative to TPA. The series is classed as cell-based. Also on record: scale not given: the % may be the effect or the level left. The note with it: human gammaherpesvirus 4. In outline:
as §1

The test system of series [4] is Raji. The series is described as follows: Inhibition of 12-O-tetradecanoylphorbol-13-acetate-induced EBV-early antigen activation in human Raji cells assessed as early antigen induction at 10 molar ratio after 48 hrs by conventional indirect immunofluorescence technique relative to TPA. Further details: scale not given: the % may be the effect or the level left. It is filed as cell-based. The following applies: human gammaherpesvirus 4. In outline: as §1

Series [5] in a line: Cytotoxicity against human Raji cells assessed as cell viability at 1000 molar ratio after 48 hrs by trypan blue staining method. The note with it: read-out: Activity. It is filed as cell-based. In a few lines: (§2)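 Raji cells (1×10^6/mL) in RPMI 1640 with 10% fetal calf serum were incubated 48 h at 37 °C with 4 mM n-butyric acid, 32 pmol TPA in DMSO and test compound in DMSO. Compound doses were set as mol ratio to TPA. Viability was read by Trypan Blue staining 2 days after treatment.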

Series [6] is described as follows: Cytotoxicity against human Raji cells assessed as cell viability at 500 molar ratio after 48 hrs by trypan blue staining method. The series is classed as cell-based. The note with it: read-out: Activity. In outline:
as §2

Series [7] can be described thus: Cytotoxicity against human Raji cells assessed as cell viability at 100 molar ratio after 48 hrs by trypan blue staining method. It is filed as cell-based. The following applies: read-out: Activity. In a few lines:
as §2

The nature of series [8]: Cytotoxicity against human Raji cells assessed as cell viability at 10 molar ratio after 48 hrs by trypan blue staining method. It is filed as cell-based. The following applies: read-out: Activity. In a few lines: as §2
Series [9] in a line: Inhibition of 12-O-tetradecanoylphorbol-13-acetate-induced EBV-early antigen activation in human Raji cells assessed per TPA after 48 hrs by conventional indirect immunofluorescence technique. The series is classed as cell-based, human gammaherpesvirus 4. In a few lines:
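Raji cells (1×10^6/mL) were treated at 37 °C for 48 h with 4 mM n-butyric acid, 32 pmol TPA and test compound in DMSO. EA-positive cells were scored by indirect immunofluorescence (NPC patient sera, FITC anti-human IgG), at least 500 cells per run, in triplicate. IC50 was given as the compound/TPA mol ratio inhibiting 50% of the TPA-activated positive control.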

With `CCCCCCCCCCCC(=O)OCC(COC(=O)CCCCCCCCCCC)O[C@@H]1O[C@H](CS(=O)(=O)[O-])[C@@H](O)[C@H](O)[C@H]1O.[Na+]`, the Activity in the series with Raji [1] stood at 23.4%; with Raji [2] it was 62.6%; in the series on Raji [3] it was 85.2%; with Raji [4], 100%. Moreover, the viability at 48 h, 1000 molar ratio in series [5] came to 50%. In addition, the viability at 48 h, 500 molar ratio in series [6] was determined as 70%. Besides, the viability at 48 h, 100 molar ratio in series [7] was 80%. Also, in series [8], the viability at 48 h, 10 molar ratio turned out to be 80%. The compound also registered an IC50 in series [9] of 581 mol ratio/TPA.
As for `CCCCCCCCCCCC(=O)OCC(COC(=O)CCCCCCCCCCC)O[C@@H]1O[C@H](CO)[C@@H](O)[C@H](O)[C@H]1O`, the Activity with Raji [1] came to 13%; with Raji [2], 52.4%; in the series with Raji [3], 80.5%; in the series on Raji [4] it was 100%. The viability at 48 h, 1000 molar ratio in series [5] came out at 60%. Moreover, the viability at 48 h, 500 molar ratio in series [6] stood at 70%. The viability at 48 h, 100 molar ratio in series [7] was determined as 80%. The viability at 48 h, 10 molar ratio in series [8] stood at 80%. In addition, in series [9], the IC50 is 402 mol ratio/TPA.
With `CCCCCC(=O)OCCO[C@@H]1O[C@H](CO)[C@H](O)[C@H](O)[C@H]1O`, the Activity worked out at 6.7% in the series with Raji [1], 49.5% in the series on Raji [2], 78.5% in the series with Raji [3] and 100% in the series on Raji [4]. For the same compound, the viability at 48 h, 1000 molar ratio in series [5] was 70%. Moreover, the viability at 48 h, 500 molar ratio in series [6] stood at 80%. For the same compound, in [7], the viability at 48 h, 100 molar ratio turned out to be 80%. Further, the viability at 48 h, 10 molar ratio in series [8] worked out at 80%. The IC50 in series [9] was found to be 350 mol ratio/TPA.
In the case of `CCCCCC(=O)OCC(COC(=O)CCCCC)O[C@@H]1O[C@H](CO)[C@@H](O)[C@H](O)[C@H]1O`, the Activity was determined as 9.3% with Raji [1], 46.8% in the series with Raji [2], 76.9% in the series on Raji [3] and 100% in the series on Raji [4]. In addition, the viability at 48 h, 1000 molar ratio in [5] came to 60%. Moreover, in series [6], the viability at 48 h, 500 molar ratio is 70%. Moreover, the viability at 48 h, 100 molar ratio in series [7] was found to be 80%. The viability at 48 h, 10 molar ratio in [8] was determined as 80%. The compound further displayed an IC50 in series [9] of 327 mol ratio/TPA.
On to `CCCCCCCCCCCCCCCCCC(=O)OCC(COC(=O)CCCCCCCCCCCCCCCCC)O[C@@H]1O[C@H](CO)[C@@H](O)[C@H](O)[C@H]1O`, for which the Activity in the series on Raji [1] came out at 16.2%; with Raji [2], 57.8%; in the series with Raji [3], 82.8%; with Raji [4], 100%. In addition, the viability at 48 h, 1000 molar ratio in series [5] was found to be 60%. Besides, the viability at 48 h, 500 molar ratio in [6] amounted to 70%. Also, the viability at 48 h, 100 molar ratio in series [7] is 80%. In addition, the viability at 48 h, 10 molar ratio in series [8] came to 80%. Moreover, the IC50 in series [9] came out at 484 mol ratio/TPA.
`CCCCCC(=O)OC[C@H](CO)O[C@@H]1O[C@H](COC(=O)CCCCC)[C@@H](O)[C@H](O)[C@H]1O`: the Activity in the series with Raji [1] stood at 0%; in the series with Raji [2] it was 15.1%; in the series on Raji [3] it was 34.6%; in the series with Raji [4], 71.5%. Further, the viability at 48 h, 1000 molar ratio in series [5] stood at 70%. Further, the viability at 48 h, 500 molar ratio in series [6] was 80%. The viability at 48 h, 100 molar ratio in series [7] came to 80%. Moreover, the viability at 48 h, 10 molar ratio in [8] came out at 80%. In series [9], the IC50 is 37.3 mol ratio/TPA.
Consider `CCCCCCCCCCCCCCCCCC(=O)OCC(COC(=O)CCCCCCCCCCCCCCCCC)O[C@@H]1O[C@H](CS(=O)(=O)[O-])[C@@H](O)[C@H](O)[C@H]1O.[Na+]`, for which the Activity stood at 25.1% in the series on Raji [1], 65.1% with Raji [2], 87.4% in the series on Raji [3] and 100% in the series on Raji [4]. Also, the viability at 48 h, 1000 molar ratio in series [5] is 50%. In series [6], the viability at 48 h, 500 molar ratio was 70%. For the same compound, in series [7], the viability at 48 h, 100 molar ratio is 80%. The viability at 48 h, 10 molar ratio in series [8] is 80%. This compound also gave an IC50 in series [9] of 632 mol ratio/TPA.
As for `CCCCCC(=O)OCC(COC(=O)CCCCC)O[C@@H]1O[C@H](CS(=O)(=O)[O-])[C@@H](O)[C@H](O)[C@H]1O.[Na+]`, the Activity with Raji [1] is 20.3%; in the series on Raji [2] it was 60.5%; in the series with Raji [3], 84.3%; in the series with Raji [4] it was 100%. Besides, in series [5], the viability at 48 h, 1000 molar ratio is 50%. Further, the viability at 48 h, 500 molar ratio in [6] was 70%. For the same compound, the viability at 48 h, 100 molar ratio in [7] was 80%. For the same compound, the viability at 48 h, 10 molar ratio in series [8] turned out to be 80%. The IC50 in [9] is 539 mol ratio/TPA.
